Rows were chosen to be rich in hits. Some 1.8% of all compounds tested hit in one or more screens of this group.
UPR XBP1 act = activators of adaptive XBP1 UPR arm, primary screen, cell-based, CHO-XBP1 luciferase reporter, luminescence, uHTS. IRE1-XBP1 UPR activation; percent of tunicamycin response, DMSO as zero. activation, % at 20 µM. actives 0.33% (n = 330,000);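 active = versus positive control, 20 µM dose yields 30% or more activation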;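 note: 100% = tunicamycin at 10 µg/mL and 0% = DMSO only wells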
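Material: IRE1-XBP1 luciferase reporter CHO line / Quantity: one thousand reporter cells per well / Buffer or medium: F12 with 10% serum / Compound: 20 µM single concentration, DMSO 1% / Times: 6 h treatment, 37 °C / Detection: Steady-Glo luciferase glow luminescence, 10 min after reagent addition / Benchmarks: tunicamycin high, DMSO low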
UPR CHOP act = activators of apoptotic CHOP UPR arm, primary screen, cell-based, CHO-CHOP luciferase reporter, luminescence, uHTS. UPR activation; percent of tunicamycin response over DMSO baseline. actives 0.34% (n = 330,000). activation, % at 10 µM;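 active = at 10 µM dose, activation of 40% or more, normalized to positive control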;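 note: 100% = tunicamycin at 10 µg/mL and 0% = DMSO alone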
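Test system: CHO-CHOP cells, stable luciferase reporter of PERK-eIF2a-CHOP signalling | Quantity: 500 CHO-CHOP cells per well | Buffer or medium: F12 plus 10% serum | Compound dosing: 10 µM single point, 0.5% DMSO | Schedule: 6 h compound treatment, 37 °C | Signal: Luciferase luminescence | Control set: Tunicamycin high control, DMSO low control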
697 NFkB inh = inhibitors of PMA/ionomycin-induced NF-kB reporter, 697 cells, primary screen, B-cell NF-kB inhibitor project, cell-based, luminescence, uHTS | 697 B-cell NF-kB luciferase reporter, 16 h | inhibition, % at 4 µM | actives 0.33% (n = 330,000) | AID 435022, 2010; in the data active = inhibition above about 35%
CRFR2-BP antag = antagonists of CRF-BP/CRF-R2 complex, primary screen, cell-based, HEK293, calcium dye fluorescence, uHTS; CRF-induced calcium fluorescence; inhibition, % at 11.8 µM; actives 0.59% (n = 350,000); AID 588475, 2011;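 active = inhibition of the ligand-induced calcium signal above about 50% at the single tested concentration, limit read from the data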
Jurkat NFkB inh = inhibitors of induced NF-kB luciferase reporter, primary screen, TCR NF-kB activation inhibitor project, cell-based, luminescence, uHTS; Jurkat, PMA/ionomycin-induced NF-kB luciferase reporter; inhibition, % at 4 µM; actives 0.53% (n = 330,000); in the data active = inhibition above about 50%
* marks the source's active call; other numbers are inactive results; . = no result given.

SMILES	UPR XBP1 act	UPR CHOP act	697 NFkB inh	CRFR2-BP antag	Jurkat NFkB inh
CCOc1ccc(C2/C(=C(\O)c3ccc4c(c3)OCCO4)C(=O)C(=O)N2CCCN2CCOCC2)cc1 (centres undefined)	-2.5	0.0	10.4	55.1*	-0.5
CCCN(CCC)Cc1c(C(=O)N/N=C/CCc2ccccc2)nnn1-c1nonc1N	2.0	1.7	10.6	6.6	2.2
CC1=CC(=O)C(C(C)=Nc2cccc(Cl)c2)C(=O)O1 (centres undefined)	.	.	.	1.1	.
CCOc1ccc(CCNC(=O)c2cccc(NC3=NC4CS(=O)(=O)CC4S3)c2)cc1OCC (centres undefined)	-4.6	-1.1	3.3	50.3*	-1.5
COc1ccccc1Nc1nc(N)nc(CSC(=S)N2CC(C)CC(C)C2)n1 (centres undefined)	-3.8	-2.1	-1.5	53.0*	-7.5
CCN(C(=O)COC(=O)CCCc1c[nH]c2ccccc12)c1c(N)n(Cc2ccccc2)c(=O)[nH]c1=O	.	.	.	9.4	.
COCCn1nnnc1C(c1ccccc1)N1CCN(c2ccccc2)CC1 (centres undefined)	0.4	-0.8	11.6	52.2*	3.5
COc1ccccc1C(=O)NCCC(=O)N1CCCCC1	-3.8	-1.9	9.7	10.7	-4.3
CCOC(=O)C1CCN(CCCSc2ccccc2)CC1	.	.	.	5.1	.
COc1ccc(/C=N\NC(=O)c2ccccc2F)cc1COc1ccc(F)cc1	-1.3	0.6	-17.0	12.6	24.7
O=C1c2ccccc2C(=O)N1CCCON1C(=O)c2ccccc2C1=O	0.7	1.0	-0.4	37.1	-2.2
O=c1cc(-c2ccccc2)nc2c(-c3ccccc3)c(C(F)(F)F)[nH]n12	-3.8	-0.6	-6.5	53.5*	-19.0
Cc1ccc(C)c(NC(=S)Nc2ncccc2C)c1	7.4	4.5	-30.5	124.2*	-41.2
O=C(c1ccc(N2CCCCC2)c([N+](=O)[O-])c1)N1CCOCC1	-3.1	-1.8	2.6	5.0	21.4
Cc1ccccc1NS(=O)(=O)c1ccc(C)c(C(=O)N2CCOCC2)c1	-1.7	0.5	-2.9	53.7*	-10.8
CCN1C(c2ccccc2)C(C)C(=O)C(C)C1c1ccccc1 (centres undefined)	-4.5	2.0	10.1	57.0*	9.1
O=S(=O)(c1ccc(F)c(F)c1)N1CCC2(CC1)OCCO2	-6.2	1.7	10.6	11.0	16.6
O=C(c1ccc([N+](=O)[O-])cc1)N1CCN(C(=O)C2CCCCC2)CC1	-3.8	0.3	-11.0	0.7	14.7
Cc1cc(C)c(NC(=O)CN2C(=O)NC3(CCCc4ccccc43)C2=O)c(Cl)c1 (centres undefined)	-0.7	-1.7	21.4	-24.4	-1.5
CC1CCN(S(=O)(=O)c2ccc(NC(=O)Cn3nnc(-c4ccccc4)n3)cc2)CC1	1.9	0.4	13.9	5.0	-2.6
Cc1cccnc1NC(=O)C(C)Oc1ccccc1 (centres undefined)	-4.1	-0.8	-15.3	79.6*	0.4
Cc1nnc(NC(=O)C2CCN(S(=O)(=O)c3ccc(Cl)cc3)CC2)s1	1.6	0.0	-14.0	9.4	-1.9
Clc1ccc2nncn2n1	1.2	-0.3	14.0	77.3*	16.0
Cc1ccccc1CNC(=O)Nc1cccs1	0.7	1.3	5.4	53.0*	-13.9
O=C(COc1cc(Cl)ccc1Cl)N1CCNC1=O	-1.7	0.5	11.6	50.6*	12.0
Cc1nnsc1-c1onc(C)c1C(=O)O/N=C/c1ccc(Cl)cc1	2.8	-2.2	3.5	124.7*	7.1
CCOc1ccccc1NC(=O)CCc1nnc2ccc(N3CCC(C)CC3)nn12	3.6	4.2	1.3	68.5*	3.8
COc1ccc(C(c2nnnn2Cc2ccccc2)N2CCN(c3ccccc3)CC2)cc1 (centres undefined)	-4.1	-1.9	-3.3	56.9*	-8.3
CC(=O)c1ccc(-c2cccs2)s1	2.9	1.8	0.8	63.7*	-20.4

Bioassay records as filed in PubChem.
